Experimental data reported in ChEMBL document CHEMBL3351537, “Design, synthesis and biological evaluation of 4-fluoropyrrolidine-2-carbonitrile and octahydrocyclopenta[b]pyrrole-2-carbonitrile derivatives as dipeptidyl peptidase IV inhibitors” (Eur J Med Chem, 2014).
pIC50: −log10 of the molar value. Each block holds one molecule with its values, some of them ahead of it. The source made the active and inactive calls. No cut-off for these calls is given here.

Legend:
Dipeptidyl peptidase 2 = Dipeptidyl peptidase 2 (Homo sapiens, UniProt Q9UHL4); assay: Inhibition of DPP7 (unknown origin) expressed in baculovirus expression system using Nle-Pro-AMC as substrate by continuous fluorometric assay
Prolyl endopeptidase FAP = target: T1, Prolyl endopeptidase FAP (Homo sapiens, UniProt Q12884); assay: Inhibition of FAP (unknown origin) expressed in baculovirus expression system using Nle-Pro-AMC as substrate by continuous fluorometric assay
T1 sequence (Q12884 whole entry): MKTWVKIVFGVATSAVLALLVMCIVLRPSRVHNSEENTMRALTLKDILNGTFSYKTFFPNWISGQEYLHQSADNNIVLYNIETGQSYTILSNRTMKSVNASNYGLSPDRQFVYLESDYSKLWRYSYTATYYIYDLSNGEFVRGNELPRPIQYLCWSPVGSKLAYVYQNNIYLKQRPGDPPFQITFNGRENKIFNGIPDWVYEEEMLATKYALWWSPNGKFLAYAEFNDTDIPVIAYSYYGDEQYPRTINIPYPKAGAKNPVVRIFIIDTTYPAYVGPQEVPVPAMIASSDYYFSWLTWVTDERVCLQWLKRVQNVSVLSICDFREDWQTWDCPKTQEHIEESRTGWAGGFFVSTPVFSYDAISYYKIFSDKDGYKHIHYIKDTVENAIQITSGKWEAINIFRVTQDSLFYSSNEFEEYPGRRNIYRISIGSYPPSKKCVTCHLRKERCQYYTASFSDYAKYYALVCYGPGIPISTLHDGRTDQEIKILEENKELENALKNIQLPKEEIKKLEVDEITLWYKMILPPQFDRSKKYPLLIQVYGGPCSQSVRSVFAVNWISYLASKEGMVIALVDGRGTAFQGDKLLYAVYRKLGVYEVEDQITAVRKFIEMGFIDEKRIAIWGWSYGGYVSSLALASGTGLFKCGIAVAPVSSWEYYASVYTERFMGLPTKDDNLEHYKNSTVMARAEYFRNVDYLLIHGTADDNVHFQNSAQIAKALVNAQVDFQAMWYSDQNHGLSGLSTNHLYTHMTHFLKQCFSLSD

Dipeptidyl peptidase 8 = Dipeptidyl peptidase 8 (Homo sapiens, UniProt Q6V1X1); assay: Inhibition of DPP8 (unknown origin) expressed in baculovirus expression system using Ala-Pro-AMC as substrate by continuous fluorometric assay
Dipeptidyl peptidase 9 = Dipeptidyl peptidase 9 (Homo sapiens, UniProt Q86TI2); assay: Inhibition of DPP9 (unknown origin) expressed in baculovirus expression system using Ala-Pro-AMC as substrate by continuous fluorometric assay
Mus musculus [1] = assay: Reduction in total cholesterol content in C57BKS db/db mouse at 15 mg/kg/day, po; type: functional, organism-based
Rattus norvegicus [2] = assay: AUC (0 to infinity) in Sprague-Dawley rat at 20 mg/kg, po; type: ADME, organism-based, Plasma; parameters: time infinity, dose 20 mg/kg, route oral; details: in vivo
How it was run: (§1)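 SD rats dosed orally or intravenously. Blood sampled after dosing and spun to plasma. Plasma deproteinized with methanol containing internal standard, centrifuged, supernatant diluted in methanol and centrifuged again. Compound levels measured by LC/MS/MS. PK parameters were derived from these plasma concentrations.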

Mus musculus [3] = assay: Reduction in free fatty acid in C57BKS db/db mouse at 15 mg/kg/day, po (reference value: 1.46 +/- 0.10 mM); type: functional
Rattus norvegicus [4] = assay: Oral bioavailability in Sprague-Dawley rat at 20 mg/kg; type: ADME, organism-based; details: in vivo; how it was run: as §1
[5] = Cmax in Sprague-Dawley rat at 10 mg/kg, iv; type: ADME, organism-based; parameters: dose 10 mg/kg, route intravenous; details: in vivo; how it was run: as §1
[6] = Cmax in Sprague-Dawley rat at 20 mg/kg, po; type: ADME, organism-based; parameters: dose 20 mg/kg, route oral; details: in vivo; how it was run: as §1
[7] = Mean residence time in Sprague-Dawley rat at 20 mg/kg, po; type: ADME, organism-based; parameters: dose 20 mg/kg, route oral; details: in vivo; how it was run: as §1
Rattus norvegicus [8] = assay: AUC (0 to infinity) in Sprague-Dawley rat at 10 mg/kg, iv; type: ADME, organism-based, Plasma; parameters: time infinity, dose 10 mg/kg, route intravenous; details: in vivo; how it was run: as §1
Mus musculus [9] = assay: Reduction in fasting blood glucose level in C57BKS db/db mouse at 15 mg/kg/day, po (Rvb =23.0 +/- 1.0 mM); type: functional
[10] = Half life in Sprague-Dawley rat at 20 mg/kg, po; type: ADME, organism-based; parameters: dose 20 mg/kg, route oral; details: in vivo; how it was run: as §1
[11] = Mean residence time in Sprague-Dawley rat at 10 mg/kg, iv; type: ADME, organism-based; parameters: dose 10 mg/kg, route intravenous; details: in vivo; how it was run: as §1
Cytochrome P450 2C9 = Cytochrome P450 2C9 (Homo sapiens, UniProt P11712); assay: Inhibition of CYP2C9 (unknown origin); type: ADME
[12] = Tmax in Sprague-Dawley rat at 10 mg/kg, iv; type: ADME, organism-based; parameters: dose 10 mg/kg, route intravenous; details: in vivo; how it was run: as §1
Mus musculus [13] = assay: Reduction in random blood glucose level in C57BKS db/db mouse at 15 mg/kg/day, po (Rvb =23.3 +/- 1.0 mM); type: functional
Mus musculus [14] = assay: Reduction in plasma triglyceride content in C57BKS db/db mouse at 15 mg/kg/day, po (reference value: 1.01 +/- 0.09 mM); type: functional
Mus musculus [15] = assay: Reduction in glucose excursion in ICR mouse compound administered as single dose measured at 15 mins post dose by oral glucose tolerance test; type: functional, organism-based
How it was run: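 Fasted ICR mice (16 h) given a single oral dose, 5 or 15 mg/kg in 0.5% methylcellulose (10 mL/kg). Oral glucose challenge 2.5 g/kg given 30 min later. Blood glucose read at 0, 15, 30, 60, 90 and 120 min for AUC. Vehicle control included; mean ± SE, Student's t-test.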

Cytochrome P450 3A4 = Cytochrome P450 3A4 (Homo sapiens, UniProt P08684); assay: Inhibition of CYP3A4 (unknown origin); type: ADME
[16] = AUC (0 to t) in Sprague-Dawley rat at 20 mg/kg, po; type: ADME, organism-based; parameters: dose 20 mg/kg, route oral; details: plasma; how it was run: as §1
[17] = Half life in Sprague-Dawley rat at 10 mg/kg, iv; type: ADME, organism-based; parameters: dose 10 mg/kg, route intravenous; details: in vivo; how it was run: as §1
[18] = target: T2, Voltage-gated inwardly rectifying potassium channel KCNH2 (Homo sapiens, UniProt Q12809); assay: Inhibition of human ERG expressed in CHO cells after 20 mins by patch clamp assay; type: cell-based
[19] = target: T2, Voltage-gated inwardly rectifying potassium channel KCNH2; assay: Inhibition of human ERG expressed in CHO cells after 20 mins by thallium assay; type: cell-based
How it was run: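 CHO-hERG-ZG cells grown with 100 μg/mL G418 and 100 μg/mL hygromycin B, then seeded and incubated 16–18 h at 37 °C. Cells held in loading buffer 90 min in the dark at RT, switched to assay buffer, and exposed to compound 20 min in the dark at RT. FluxOR thallium flux read on FDSS: baseline to 10 s, stimulus buffer added at 10 s, recording to 180 s.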

[20] = Tmax in Sprague-Dawley rat at 20 mg/kg, po; type: ADME, organism-based; parameters: dose 20 mg/kg, route oral; details: in vivo; how it was run: as §1
[21] = AUC (0 to t) in Sprague-Dawley rat at 10 mg/kg, iv; type: ADME, organism-based; parameters: dose 10 mg/kg, route intravenous; details: plasma; how it was run: as §1
[22] = Apparent clearance in Sprague-Dawley rat at 10 mg/kg, iv; type: ADME, organism-based; parameters: dose 10 mg/kg, route intravenous; details: in vivo, read-out: CL(app) (converted); how it was run: as §1
Rattus norvegicus [23] = assay: AUC (0 to infinity) in Sprague-Dawley rat at 50 mg/kg, po; type: ADME, organism-based, Plasma; parameters: time infinity, dose 50 mg/kg, route oral; details: in vivo; how it was run: as §1
[24] = Half life in Sprague-Dawley rat at 50 mg/kg, po; type: ADME, organism-based; parameters: dose 50 mg/kg, route oral; details: in vivo; how it was run: as §1
[25] = Half life in Sprague-Dawley rat at 20 mg/kg, iv; type: ADME, organism-based; parameters: dose 20 mg/kg, route intravenous; details: in vivo; how it was run: as §1
[26] = Cmax in Sprague-Dawley rat at 50 mg/kg, po; type: ADME, organism-based; parameters: dose 50 mg/kg, route oral; details: in vivo; how it was run: as §1
[27] = Mean residence time in Sprague-Dawley rat at 50 mg/kg, po; type: ADME, organism-based; parameters: dose 50 mg/kg, route oral; details: in vivo; how it was run: as §1
[28] = Tmax in Sprague-Dawley rat at 50 mg/kg, po; type: ADME, organism-based; parameters: dose 50 mg/kg, route oral; details: in vivo; how it was run: as §1
Rattus norvegicus [29] = assay: Apparent clearance in Sprague-Dawley rat at 20 mg/kg, iv; type: ADME, organism-based; parameters: dose 20 mg/kg, route intravenous; details: in vivo; how it was run: as §1
[30] = Cmax in Sprague-Dawley rat at 20 mg/kg, iv; type: ADME, organism-based; parameters: dose 20 mg/kg, route intravenous; details: in vivo; how it was run: as §1
[31] = Mean residence time in Sprague-Dawley rat at 20 mg/kg, iv; type: ADME, organism-based; parameters: dose 20 mg/kg, route intravenous; details: in vivo; how it was run: as §1
Rattus norvegicus [32] = assay: AUC (0 to infinity) in Sprague-Dawley rat at 20 mg/kg, iv; type: ADME, organism-based, Plasma; parameters: dose 20 mg/kg, route intravenous, time infinity; details: in vivo; how it was run: as §1
[33] = AUC (0 to t) in Sprague-Dawley rat at 20 mg/kg, iv; type: ADME, organism-based; parameters: dose 20 mg/kg, route intravenous; details: plasma; how it was run: as §1
[34] = Tmax in Sprague-Dawley rat at 20 mg/kg, iv; type: ADME, organism-based; parameters: dose 20 mg/kg, route intravenous; details: in vivo; how it was run: as §1
Rattus norvegicus [35] = assay: Oral bioavailability in Sprague-Dawley rat at 50 mg/kg; type: ADME, organism-based; details: in vivo; how it was run: as §1
[36] = AUC (0 to t) in Sprague-Dawley rat at 50 mg/kg, po; type: ADME, organism-based; parameters: dose 50 mg/kg, route oral; details: plasma; how it was run: as §1

T2 sequence (Q12809 whole entry): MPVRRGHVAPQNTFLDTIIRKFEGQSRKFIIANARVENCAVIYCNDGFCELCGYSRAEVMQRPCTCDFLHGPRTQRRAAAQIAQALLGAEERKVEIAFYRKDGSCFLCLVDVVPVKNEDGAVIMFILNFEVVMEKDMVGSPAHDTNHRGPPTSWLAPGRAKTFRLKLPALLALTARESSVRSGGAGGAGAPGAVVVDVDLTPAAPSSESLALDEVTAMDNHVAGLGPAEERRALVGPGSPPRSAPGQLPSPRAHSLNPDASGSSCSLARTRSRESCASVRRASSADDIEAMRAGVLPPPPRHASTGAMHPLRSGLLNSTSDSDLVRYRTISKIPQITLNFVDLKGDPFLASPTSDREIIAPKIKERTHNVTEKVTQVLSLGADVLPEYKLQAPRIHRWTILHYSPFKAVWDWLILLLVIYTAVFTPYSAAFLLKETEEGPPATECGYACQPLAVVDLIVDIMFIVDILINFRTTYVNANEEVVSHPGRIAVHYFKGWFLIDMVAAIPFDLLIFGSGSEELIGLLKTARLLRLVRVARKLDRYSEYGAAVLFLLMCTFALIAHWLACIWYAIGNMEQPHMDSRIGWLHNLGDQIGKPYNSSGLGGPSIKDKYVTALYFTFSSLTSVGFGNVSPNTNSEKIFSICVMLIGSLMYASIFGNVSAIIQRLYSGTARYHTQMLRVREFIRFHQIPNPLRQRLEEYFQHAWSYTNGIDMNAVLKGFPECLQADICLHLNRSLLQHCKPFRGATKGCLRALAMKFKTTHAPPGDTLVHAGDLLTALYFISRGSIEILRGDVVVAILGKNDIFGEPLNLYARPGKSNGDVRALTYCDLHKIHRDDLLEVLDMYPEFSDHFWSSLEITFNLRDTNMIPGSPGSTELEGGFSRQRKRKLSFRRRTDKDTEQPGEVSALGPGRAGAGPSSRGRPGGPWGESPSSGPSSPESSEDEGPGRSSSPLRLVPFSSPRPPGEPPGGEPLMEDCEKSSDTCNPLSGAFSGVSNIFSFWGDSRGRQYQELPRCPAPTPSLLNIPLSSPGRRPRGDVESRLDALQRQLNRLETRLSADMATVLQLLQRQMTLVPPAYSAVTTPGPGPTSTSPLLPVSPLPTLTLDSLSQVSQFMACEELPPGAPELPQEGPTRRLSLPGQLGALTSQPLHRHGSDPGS
Cytochrome P450 2C9, sequence (P11712 whole entry): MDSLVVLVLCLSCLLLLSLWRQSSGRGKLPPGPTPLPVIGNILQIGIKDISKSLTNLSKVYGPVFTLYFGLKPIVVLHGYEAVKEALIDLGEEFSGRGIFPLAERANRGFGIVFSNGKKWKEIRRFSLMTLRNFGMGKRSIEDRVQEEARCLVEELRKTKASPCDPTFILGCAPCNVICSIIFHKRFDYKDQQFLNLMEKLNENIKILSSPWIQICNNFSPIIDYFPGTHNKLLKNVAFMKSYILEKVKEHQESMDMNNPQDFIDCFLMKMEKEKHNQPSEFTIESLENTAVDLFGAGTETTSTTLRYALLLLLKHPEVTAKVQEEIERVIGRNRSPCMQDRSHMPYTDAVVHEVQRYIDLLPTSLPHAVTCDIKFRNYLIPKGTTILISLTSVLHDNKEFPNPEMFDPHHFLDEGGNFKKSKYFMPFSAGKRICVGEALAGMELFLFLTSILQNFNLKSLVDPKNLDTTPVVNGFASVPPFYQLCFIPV
Cytochrome P450 3A4, sequence (P08684 whole entry): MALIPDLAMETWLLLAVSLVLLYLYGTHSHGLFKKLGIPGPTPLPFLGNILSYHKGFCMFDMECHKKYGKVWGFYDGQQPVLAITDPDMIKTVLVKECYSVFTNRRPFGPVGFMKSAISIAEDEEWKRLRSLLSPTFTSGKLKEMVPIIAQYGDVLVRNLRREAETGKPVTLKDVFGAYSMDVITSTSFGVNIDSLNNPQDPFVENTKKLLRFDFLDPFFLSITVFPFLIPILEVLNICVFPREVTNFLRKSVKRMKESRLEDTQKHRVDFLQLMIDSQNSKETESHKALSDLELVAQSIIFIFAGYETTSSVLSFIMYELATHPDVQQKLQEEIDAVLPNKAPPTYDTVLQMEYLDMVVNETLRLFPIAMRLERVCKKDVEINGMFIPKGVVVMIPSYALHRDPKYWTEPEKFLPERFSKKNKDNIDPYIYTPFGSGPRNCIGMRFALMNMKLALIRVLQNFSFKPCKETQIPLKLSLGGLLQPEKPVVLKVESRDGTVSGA
Dipeptidyl peptidase 9, sequence (Q86TI2 whole entry): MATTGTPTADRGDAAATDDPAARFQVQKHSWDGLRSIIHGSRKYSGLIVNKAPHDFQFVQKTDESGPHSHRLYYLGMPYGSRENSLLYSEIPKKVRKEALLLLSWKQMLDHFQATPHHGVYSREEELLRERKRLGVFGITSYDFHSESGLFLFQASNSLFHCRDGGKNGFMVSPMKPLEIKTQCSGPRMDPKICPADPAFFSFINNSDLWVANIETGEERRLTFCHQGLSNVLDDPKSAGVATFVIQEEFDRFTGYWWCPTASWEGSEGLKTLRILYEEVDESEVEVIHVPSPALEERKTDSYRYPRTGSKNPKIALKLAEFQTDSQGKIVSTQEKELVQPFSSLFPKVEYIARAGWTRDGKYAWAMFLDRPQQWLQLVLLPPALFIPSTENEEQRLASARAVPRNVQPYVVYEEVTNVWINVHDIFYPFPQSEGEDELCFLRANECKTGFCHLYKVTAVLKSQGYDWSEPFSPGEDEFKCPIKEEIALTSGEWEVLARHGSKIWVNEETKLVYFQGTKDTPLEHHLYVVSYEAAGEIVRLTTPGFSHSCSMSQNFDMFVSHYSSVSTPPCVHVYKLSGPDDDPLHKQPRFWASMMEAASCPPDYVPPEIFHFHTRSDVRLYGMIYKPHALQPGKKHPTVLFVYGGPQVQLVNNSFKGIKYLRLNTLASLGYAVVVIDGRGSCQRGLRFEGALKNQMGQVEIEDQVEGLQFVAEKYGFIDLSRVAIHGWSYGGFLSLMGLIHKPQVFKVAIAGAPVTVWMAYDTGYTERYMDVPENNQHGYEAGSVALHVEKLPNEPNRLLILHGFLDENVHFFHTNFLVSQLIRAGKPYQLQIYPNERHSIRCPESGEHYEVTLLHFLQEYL
Dipeptidyl peptidase 8, sequence (Q6V1X1 whole entry): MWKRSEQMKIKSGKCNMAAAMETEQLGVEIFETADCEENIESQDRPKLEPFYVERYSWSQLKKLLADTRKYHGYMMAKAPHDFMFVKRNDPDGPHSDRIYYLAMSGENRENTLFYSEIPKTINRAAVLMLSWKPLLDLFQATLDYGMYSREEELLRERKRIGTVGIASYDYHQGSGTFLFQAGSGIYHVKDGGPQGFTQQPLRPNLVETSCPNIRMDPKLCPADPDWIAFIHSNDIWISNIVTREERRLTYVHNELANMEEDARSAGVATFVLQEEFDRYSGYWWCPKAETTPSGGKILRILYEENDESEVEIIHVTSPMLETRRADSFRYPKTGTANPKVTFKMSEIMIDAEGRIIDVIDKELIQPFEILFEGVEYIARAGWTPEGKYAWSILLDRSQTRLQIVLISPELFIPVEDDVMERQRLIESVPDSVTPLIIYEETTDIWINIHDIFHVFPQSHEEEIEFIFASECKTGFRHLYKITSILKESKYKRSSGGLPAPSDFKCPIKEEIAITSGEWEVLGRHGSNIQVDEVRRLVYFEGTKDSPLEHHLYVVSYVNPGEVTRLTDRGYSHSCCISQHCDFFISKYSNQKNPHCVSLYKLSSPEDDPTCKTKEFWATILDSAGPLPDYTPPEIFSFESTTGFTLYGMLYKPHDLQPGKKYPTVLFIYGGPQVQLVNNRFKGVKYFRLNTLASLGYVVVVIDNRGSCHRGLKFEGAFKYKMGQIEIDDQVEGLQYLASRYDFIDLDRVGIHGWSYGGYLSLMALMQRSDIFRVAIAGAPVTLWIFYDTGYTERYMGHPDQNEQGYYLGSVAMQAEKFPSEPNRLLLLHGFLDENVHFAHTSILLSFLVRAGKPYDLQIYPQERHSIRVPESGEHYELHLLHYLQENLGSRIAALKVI

Structure (SMILES): N#C[C@@H]1C[C@@H]2CCC[C@@H]2N1C(=O)C[C@H](N)Cc1ccccc1
IC50 (Prolyl endopeptidase FAP): Not Active
IC50 (Dipeptidyl peptidase 2): Not Active
IC50 (Dipeptidyl peptidase 8): Not Active
pIC50 (Dipeptidyl peptidase 9): 3.97

Structure (SMILES): Cc1ccccc1C[C@@H](N)CC(=O)N1[C@H](C#N)C[C@@H]2CCC[C@@H]21
pIC50 (Prolyl endopeptidase FAP; read-out: IC50): 3.96
IC50 (Dipeptidyl peptidase 2): Not Active

Structure (SMILES): N#C[C@@H]1C[C@@H]2CCC[C@@H]2N1C(=O)C[C@H](N)Cc1cc(F)c(F)cc1F
Activity (Mus musculus [1]): inactive
AUC (Rattus norvegicus [2]): 2360 ng/mL.hr
Activity (Mus musculus [3]): 1.43 mEq/L
F (Rattus norvegicus [4]): 22.8%
Cmax [5]: 1120 ng/mL
Cmax [6]: 509 ng/mL
MRT [7]: 2.81 h
AUC (Rattus norvegicus [8]): 4974 ng·h/mL
Activity (Mus musculus [9]): 19.7 mM
half-life [10]: 2.74 h
MRT [11]: 2.71 h
IC50 (Cytochrome P450 2C9): Not Active
Tmax [12]: 0.5 h
Activity (Mus musculus [13]): 21.3 mM
Activity (Mus musculus [14]): 0.85 mM
Activity (Mus musculus [15]): Dose-dependent effect
pIC50 (Cytochrome P450 3A4): 5.65
AUC(0-t) [16]: 2040 ng·h/mL
half-life [17]: 2.39 h
pIC50 [18]: < 4.40
pIC50 [19]: 4.26
Tmax [20]: 0.5 h
AUC(0-t) [21]: 4470 ng·h/mL
clearance [22]: 33.5 mL/min/kg

Structure (SMILES): N#C[C@@H]1CCCN1C(=O)CNC12CC3CC(CC(O)(C3)C1)C2 [VILDAGLIPTIN]
Activity (Mus musculus [1]): inactive
Activity (Mus musculus [3]): 1.07 mEq/L
Activity (Mus musculus [9]): 18.5 mM
Activity (Mus musculus [13]): 22.2 mM
Activity (Mus musculus [14]): 0.75 mM

More lines, main results first:

pIC50 (Dipeptidyl peptidase 2; read-out: IC50): 3.89
Structure (SMILES): N#C[C@@H]1C[C@H](F)CN1C(=O)C[C@H](N)Cc1ccccc1Cl

AUC (Rattus norvegicus [23]): 8935 ng·h/mL
half-life [24]: 2.03 h
half-life [25]: 2.33 h
Cmax [26]: 2690 ng/mL
MRT [27]: 3.03 h
Tmax [28]: 0.3 h
CL(app) (Rattus norvegicus [29]): 57 mL/min/kg
IC50 (Cytochrome P450 2C9): Not Active
Cmax [30]: 2710 ng/mL
MRT [31]: 2.93 h
AUC (Rattus norvegicus [32]): 5870 ng/mL.hr
AUC(0-t) [33]: 5840 ng·h/mL
pIC50 (Cytochrome P450 3A4): 4.25
Tmax [34]: 0.3 h
F (Rattus norvegicus [35]): 53.2%
AUC(0-t) [36]: 8840 ng·h/mL
Structure (SMILES): N#C[C@@H]1C[C@H](F)CN1C(=O)C[C@H](N)Cc1cc(F)c(F)cc1F
Activity (Mus musculus [15]): Dose-dependent effect
pIC50 [18]: < 4.40
pIC50 [19]: 4.01

IC50 (Dipeptidyl peptidase 2): Not Active
Structure (SMILES): N#C[C@@H]1C[C@@H]2CCC[C@@H]2N1C(=O)C[C@H](N)Cc1ccccc1Cl
